From ChEMBL document CHEMBL2401676, “Synthesis and biological evaluation of pyrrolidine derivatives as novel and potent sodium channel blockers for the treatment of ischemic stroke” (Bioorg Med Chem Lett, 2013) come the findings set out here.

By inhibition is commonly meant how much of the control response was suppressed. As usually defined, the IC50 is the concentration that gives 50% inhibition.

The target of one series is hERG (KCNH2) (Homo sapiens, UniProt Q12809). The experiment in a line: Inhibition of human ERG channel expressed in HEK293 cells at 1 uM by voltage patch clamp technique. The note with it: HEK293 cells that express hERG. The format is cell-based. On the technique in general: The patch-clamp technique gives a direct electrical read-out from membranes.
Sequence of hERG (KCNH2) (Q12809 whole entry): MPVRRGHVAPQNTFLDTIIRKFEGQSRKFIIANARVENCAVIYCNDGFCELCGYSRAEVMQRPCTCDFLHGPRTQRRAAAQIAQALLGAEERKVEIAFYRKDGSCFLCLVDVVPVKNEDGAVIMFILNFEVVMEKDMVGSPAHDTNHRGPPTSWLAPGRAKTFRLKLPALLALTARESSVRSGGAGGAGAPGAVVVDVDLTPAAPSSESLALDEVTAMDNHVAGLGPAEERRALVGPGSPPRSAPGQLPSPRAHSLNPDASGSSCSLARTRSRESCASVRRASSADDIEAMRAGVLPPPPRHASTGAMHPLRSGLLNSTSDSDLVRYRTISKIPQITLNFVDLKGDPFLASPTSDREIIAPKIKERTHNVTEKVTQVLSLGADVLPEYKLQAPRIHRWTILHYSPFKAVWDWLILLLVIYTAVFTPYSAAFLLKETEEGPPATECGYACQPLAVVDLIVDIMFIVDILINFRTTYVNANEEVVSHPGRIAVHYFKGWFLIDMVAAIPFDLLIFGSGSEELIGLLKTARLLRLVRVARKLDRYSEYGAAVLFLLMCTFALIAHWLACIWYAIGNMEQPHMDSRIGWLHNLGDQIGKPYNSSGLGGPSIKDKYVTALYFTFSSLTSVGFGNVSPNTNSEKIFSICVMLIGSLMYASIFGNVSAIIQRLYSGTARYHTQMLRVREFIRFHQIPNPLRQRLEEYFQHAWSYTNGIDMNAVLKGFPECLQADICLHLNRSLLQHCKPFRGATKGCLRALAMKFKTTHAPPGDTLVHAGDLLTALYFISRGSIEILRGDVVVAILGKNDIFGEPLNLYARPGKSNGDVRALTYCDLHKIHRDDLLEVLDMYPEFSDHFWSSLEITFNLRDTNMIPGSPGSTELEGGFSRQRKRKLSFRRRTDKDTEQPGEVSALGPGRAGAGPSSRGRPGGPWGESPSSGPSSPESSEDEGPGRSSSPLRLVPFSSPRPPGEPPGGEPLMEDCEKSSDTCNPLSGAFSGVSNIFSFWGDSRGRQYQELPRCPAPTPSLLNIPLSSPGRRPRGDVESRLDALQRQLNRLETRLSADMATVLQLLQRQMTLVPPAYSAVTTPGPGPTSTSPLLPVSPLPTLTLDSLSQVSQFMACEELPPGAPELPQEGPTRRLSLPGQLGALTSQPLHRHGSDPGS
Series [1] is described as follows: Inhibition of sodium channel in Wistar rat cerebrocortical synaptosomes assessed as inhibition of veratridine-induced depolarization using rhodamine-6G by spectrofluorometry. The format is subcellular, Brain.
A short description of series [2]: Neuroprotective activity in guinea pig papillary muscles assessed as action potential duration at 90% repolarization at 10 uM after 30 mins relative to control. The format is functional, Cavia porcellus, Muscle tissue. Put shortly:
(§1)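 Intracellular action potentials were evoked by 1 ms pulses at 1.5–3 times the voltage threshold, with all solutions held at 36 °C. APD90 was recorded before and 30 min after compound exposure and expressed against the pre-treatment value.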

A short description of series [3]: Neuroprotective activity in guinea pig papillary muscles assessed as action potential duration at 90% repolarization at 3 uM after 30 mins relative to control. It is filed as functional, Cavia porcellus, Muscle tissue. Put shortly:
as §1

Series [4] in a line: Neuroprotective activity in guinea pig papillary muscles assessed as action potential duration at 90% repolarization at 30 uM after 30 mins relative to control. It is filed as functional, Cavia porcellus, Muscle tissue. Put shortly:
as §1

The test system of series [5] is Rattus norvegicus. The experiment in a line: Neuroprotective activity in Wistar rat transient middle cerebral artery occlusion model at 0.8 mg/kg, sc administered 30 mins after occlusion. It is filed as functional. The following applies: route subcutaneous. Put shortly:
(§2)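 Female Wistar rats, 8 weeks old, underwent 90 min transient MCAO followed by reperfusion. Drug was given sc 30 min after occlusion at 0.8, 2.5 or 8.2 mg/kg, and controls received an equal volume of saline. At 24 h the brain was cut into 7 slices and TTC-stained. Infarct area per slice was measured by image analysis and summed to infarct volume; n = 5–6, mean ± SEM, Student's t-test.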

Series [6] relates to Rattus norvegicus. The experiment in a line: Neuroprotective activity in Wistar rat transient middle cerebral artery occlusion model at 2.5 mg/kg, sc administered 30 mins after occlusion. The following applies: route subcutaneous. It is filed as functional. Put shortly: as §2
The test system of series [7] is Rattus norvegicus. As to the kind of experiment: Neuroprotective activity in Wistar rat transient middle cerebral artery occlusion model at 8.2 mg/kg, sc administered 30 mins after occlusion. It is filed as functional. The following applies: route subcutaneous. Put shortly:
as §2

A short description of series [8]: Neuroprotective activity in guinea pig papillary muscles assessed as action potential duration at 90% repolarization at 100 uM after 30 mins relative to control. The format is functional, Cavia porcellus, Muscle tissue. Put shortly:
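Action potentials were evoked by 1 ms stimuli at 1.5–3 times threshold voltage, with all solutions kept at 36 °C. APD90 was recorded before compound exposure and again 30 min after.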

The test system of series [9] is Rattus norvegicus. The experiment in a line: Neuroprotective activity in Wistar rat transient MCAO model assessed as reduction in cerebral infarction size at 8.2 mg/kg, sc (reference value: 379.8 +/- 43.8 mm'3). It is filed as functional. The following applies: route subcutaneous. Put shortly: as §2
Series [10] deals with Rattus norvegicus. As to the kind of experiment: Neuroprotective activity in sc dosed Wistar rat transient middle cerebral artery occlusion model administered 30 mins after occlusion. It is filed as functional, organism-based. Put shortly: as §2

For `Cc1nc(OCCCCCN2CCCCC2)cc(-c2ccc(F)cc2)n1`, the inhibition at 1 µM at hERG (KCNH2) came out at 60%.
The same measure, in the same setting: under `Cc1cc(OC[C@@H](O)CN2CCN(c3ccc(Cc4ccc(F)cc4)cc3)CC2)c(C)c(C)c1N` stands 78%.
In the case of `c1ccc(CN2C[C@H](NC3CCCCC3)[C@@H](c3ccccc3)C2)cc1`, the IC50 in series [1] was found to be 570 nM.
For `c1ccc(CN2C[C@@H](NC3CCCCC3)[C@H](c3ccccc3)C2)cc1`, in [1], the half-maximal inhibitory concentration (IC50) worked out at 540 nM.
On to `C[C@@H](CN1CC[C@@]2(C)c3cccc(O)c3C[C@@H]1C2(C)C)OCc1ccccc1.Cl`, for which the Activity in series [2] is reported as 89.1%; in [3] it was 96.6%; in [4], 72.9%. For the same molecule, the inhibition at 1 µM against hERG (KCNH2) turned out to be 69%.
`OC(COc1ccc2c(c1)CCC2)CN1CCC(c2nc3ccccc3[nH]2)CC1` (configuration not stated) returned an inhibition at 1 µM on hERG (KCNH2) of 99%.
Regarding `c1ccc(CN2C[C@H](NC3CCCCC3)[C@H](c3ccccc3)C2)cc1`, the concentration for half-maximal inhibition (IC50) in [1] came out at 560 nM. Moreover, at 1 µM the inhibition against hERG (KCNH2) was 28%.
With `O=C(N[C@@H]1CN(Cc2ccccc2)C[C@H]1c1ccccc1)c1ccccc1` (racemic), the IC50 in series [1] was determined as 1900 nM. In addition, the inhibition at 1 µM on hERG (KCNH2) was 45%.
As to `c1ccc(CN[C@@H]2CN(Cc3ccccc3)C[C@H]2c2ccccc2)cc1` (racemic), the concentration for half-maximal inhibition (IC50) in series [1] worked out at 640 nM. The same molecule yielded an inhibition at 1 µM on hERG (KCNH2) of 57%.
`O=C(N[C@@H]1CN(Cc2ccccc2)C[C@H]1c1ccccc1)C1CCCCC1` (racemic): the IC50 in [1] was determined as 480 nM. Moreover, the inhibition at 1 µM against hERG (KCNH2) stood at 31%.
Take `c1ccc(CN2C[C@@H](NCC3CCCCC3)[C@H](c3ccccc3)C2)cc1` (racemic): the IC50 in series [1] was 320 nM. Also, at hERG (KCNH2), testing at 1 µM gave an inhibition of 60%.
Regarding `c1ccc(CN2C[C@@H](Nc3ccccc3)[C@H](c3ccccc3)C2)cc1` (racemic), in series [1], the half-maximal inhibitory concentration (IC50) turned out to be 480 nM. The same molecule came in with an inhibition at 1 µM at hERG (KCNH2) of 43%.
On the same counts, the results for `O=C(N[C@@H]1CN(Cc2ccccc2)C[C@H]1C1CCCCC1)C1CCCCC1` (racemic) are 740 nM and 45%.
On the same counts, the results for `c1ccc(CN[C@@H]2CN(Cc3ccccc3)C[C@H]2C2CCCCC2)cc1` (racemic) are 900 nM and 79%.
On the same counts, the results for `c1ccc(CN2C[C@@H](NC3CCCCC3)[C@H](C3CCCCC3)C2)cc1` (racemic) are 740 nM and 35%.
As for `Cl.Cl.c1ccc(CN2C[C@@H](NC3CCCCC3)[C@H](c3ccccc3)C2)cc1` (racemic), the Activity with Rattus norvegicus [5] is given as 27%; in the series on Rattus norvegicus [6], 37%; in [2], 95.3%; in the series on Rattus norvegicus [7] it was 56%; in series [8], 90.8%; in the series on Rattus norvegicus [9], 166.7 mm3. In series [4], the Activity amounted to 92.3%. In series [1], the IC50 came out at 510 nM. On hERG (KCNH2), this molecule showed an inhibition at 1 µM of 8.4%.
`c1ccc(CN2C[C@@H](NCC3CCCCC3)[C@H](C3CCCCC3)C2)cc1` (racemic): the half-inhibitory concentration (IC50) in series [1] was 560 nM. On hERG (KCNH2), testing at 1 µM gave an inhibition of 60%.
On to `c1ccc([C@@H]2CN(C3CCCCC3)C[C@H]2NC2CCCCC2)cc1` (racemic), for which the half-maximal inhibitory concentration (IC50) in series [1] was 3350 nM.
As for `c1ccc([C@@H]2CN(CC3CCCCC3)C[C@H]2NC2CCCCC2)cc1` (racemic), the 50% inhibitory concentration (IC50) in [1] turned out to be 380 nM. On hERG (KCNH2), this molecule returned an inhibition at 1 µM of 45%.
Turning to `c1ccc(CN2C[C@@H](NC3CCCCC3)[C@H](c3ccccc3)C2)cc1` (racemic), the Activity entry in the series with Rattus norvegicus [10] is “Dose-dependent effect”.
